# Screens from PubChem BioAssay.
# OX1R antag-1 = antagonists of human orexin 1 receptor; O43613; 330,000 compounds, 0.43% hits; CHO/OX1R cells, Fluo-8 calcium fluorescence, orexin A; inhibition, % at 5 µM;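 active = inhibition above its plate's threshold, mean inhibition of all tested compounds on the plate plus 3 SD, cut at about 37% in these data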;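 also: 0% = orexin A challenge wells and 100% = SB-334867-A antagonist wells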
# CHO parental Ca = counter-screen for OX1R antagonists: effect in parental CHO cells. parental CHO-K1, ATP-induced calcium, Fluo-8 fluorescence. inhibition, % at 5.6 µM. 330,000 compounds, 0.63% hits;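 active = inhibition above that plate's mean sample inhibition plus 3 SD, cut at about 26% in these data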;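 also: 0% = ATP-challenged DMSO wells and 100% = DMSO wells without ATP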
#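 Measured by: calcium-sensitive Fluo-8 fluorescence / Test system: CHO parental line / Controls: ATP-challenged DMSO wells low, unchallenged DMSO wells high / Measure: % inhibition / Compound: single nominal dose of 5.6 µM per compound / Replicates: single well per compound, no replicates / Reagent: ATP as calcium-mobilizing challenge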
# GalR3 antagonist = human GalR3 antagonism; O60755; HEK293 GalR3-CNG cAMP membrane potential fluorescence; galR3 body fused to GalR1 C-terminus; inhibition, % at 3 µM; 360,000 compounds, 0.44% hits; AID 651719;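 active = inhibition above the screen-wide average plus 3 SD, cut at about 13% in these data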;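 also: forskolin and galanin both at EC90 stimulate the cells; cAMP rise reported by CNG channel membrane potential dye signal; 0% = forskolin plus galanin with DMSO and 100% = forskolin alone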
# Target sequence (O60755 1-299 limits assumed): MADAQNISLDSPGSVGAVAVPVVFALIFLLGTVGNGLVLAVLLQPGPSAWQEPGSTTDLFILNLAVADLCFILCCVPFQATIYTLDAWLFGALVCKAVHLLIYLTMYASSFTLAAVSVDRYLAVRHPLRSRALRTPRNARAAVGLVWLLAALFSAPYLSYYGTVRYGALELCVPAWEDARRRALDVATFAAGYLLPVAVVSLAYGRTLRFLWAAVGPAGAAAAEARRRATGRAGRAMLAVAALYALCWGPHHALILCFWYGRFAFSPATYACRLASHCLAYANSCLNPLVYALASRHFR
# OX1R antag-2 = blocks the human orexin 1 receptor; OX1R-expressing cells, FRET antagonist read-out; inhibition, % at 6.6 µM; 330,000 compounds, 1.8% hits; AID 485270; in the data active = inhibition mostly above about 38%, no sharp cut-off; inactive = mostly below about 40%;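 also: 0% = agonist challenge alone and 100% = reference antagonist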
# GPR7 antagonist = blocks human GPR7 receptor signaling. GPR7-expressing cells, fluorescence antagonist assay. inhibition, % at 4.4 µM. AID 1861. 290,000 compounds, 1.1% hits; in the data active = inhibition above about 16%, passing the limit was not always enough;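 also: cells stimulated with the agonist NPW; 0% = agonist with vehicle and 100% = vehicle without agonist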
# Target sequence (P48145 whole entry, looked up): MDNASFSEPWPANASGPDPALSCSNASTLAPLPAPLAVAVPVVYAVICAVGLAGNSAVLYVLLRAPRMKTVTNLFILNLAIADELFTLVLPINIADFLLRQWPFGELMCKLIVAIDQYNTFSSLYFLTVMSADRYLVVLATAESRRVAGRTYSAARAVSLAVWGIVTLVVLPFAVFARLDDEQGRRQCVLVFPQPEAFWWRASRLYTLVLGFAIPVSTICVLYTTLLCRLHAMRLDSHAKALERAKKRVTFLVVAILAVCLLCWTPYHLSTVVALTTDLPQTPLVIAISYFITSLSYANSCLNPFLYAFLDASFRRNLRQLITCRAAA
# Starred values were filed as active, the others as inactive; nt = no result shown; + = active, no number. An excerpt weighted towards active compounds, which were near 3.1% of everything screened.
SMILES,OX1R antag-1,CHO parental Ca,GalR3 antagonist,OX1R antag-2,GPR7 antagonist
Cc1[nH]c2ccc(C(=O)NCCCN3CCOCC3)cc2c1C,-9,-1,3,11,-18
Cc1cc(NC(=O)CN2C(=O)NC(C)(c3ccccc3Cl)C2=O)no1 (stereo not drawn),-5,-10,-2,-2,nt
CC(NC(=O)c1cc([N+](=O)[O-])cc([N+](=O)[O-])c1)c1ccc(-n2ccnc2)cc1 (stereo not drawn),-22,-10,-2,64*,-12
O=C1C2C3C=CC(O3)C2C(=O)N1N=Cc1ccc2c(c1)OCO2 (stereo not drawn),nt,nt,-3,nt,nt
CCOC(=O)N1CCC(N2CCN(S(=O)(=O)c3ccc([N+](=O)[O-])cc3)CC2)CC1,-9,9,-6,54*,-1
CCCc1cc(=O)[nH]c(SCC(=O)Nc2cccc(S(=O)(=O)N3CCOCC3)c2)n1,9,-9,-4,3,nt
CN(C)C(=O)c1ccc(NC(=O)c2ccccc2SCC(=O)N2CCCC2)cc1,-5,-3,-4,14,nt
Cc1cc(C(=O)NCCc2ccc(Cl)cc2)c2ccccc2n1,16,-15,-5,50*,5
COc1ccc(Oc2nc3c(c(=O)n(C)c(=O)n3C)n2Cc2cccc(OC)c2)cc1,-18,-7,2,26,0
C/C(=C\c1ccc(N)cc1)c1nc2ccccc2[nH]1,-24,-1,-4,22,-2
OCCNc1nc(-c2ccccc2)nc2c1oc1ccccc12,-14,-23,-2,40*,-10
COc1ccc(N(CC(=O)N2CCc3ccccc3C2)S(C)(=O)=O)cc1,-14,-13,-3,1,5
C/C(CC(C)(C)C1CCCCC1)=N\NC(N)=S,9,9,-3,16,37*
C[C@H]1CNC(=O)c2c(C(=O)N3CCN(c4ccccc4)CC3)ncn21,nt,nt,-4,nt,nt
Cc1ccsc1/C=N/NC(=O)c1nnn(-c2nonc2N)c1CN(C)c1ccccc1,20,-4,-2,50*,-13
Cc1cc(C)cc(NS(=O)(=O)c2cnc(Cl)c(Cl)c2)c1,52*,95*,0,30,-11
CCOc1ccc(C(=O)C[n+]2cccc3cc(C)ccc32)cc1,1,-9,-9,47*,2
Cc1onc(-c2c(Cl)cccc2Cl)c1C(=O)N1CCOCC1,-1,-1,-9,5,-10
CCS(=O)(=O)c1ncc(Cl)c(C(=O)Nc2ccccc2OC)n1,-8,8,-2,8,1
COc1cc(/C=N/NC(=O)c2ccc3c(c2)OCCO3)c(Br)c(Br)c1O,4,-15,-1,65*,-1
C=CCN1C(C(=O)OCC)CSCCS1(=O)=O (stereo not drawn),nt,nt,-1,nt,nt
NC(=O)C1CCN(C(=O)NC(=O)c2ccccc2)CC1,-9,-4,3,10,-5
Cc1ccc(NC2=C(Cl)C(=O)c3ccccc3C2=O)cc1,28,31,2,29,0
Cc1ccc2nc3nc(NCC4CCCO4)c(C(=O)NC4CCCCC4)cc3c(=O)n2c1 (stereo not drawn),-13,6,nt,25,7
O=C(CSc1ccc(C(F)(F)F)cc1[N+](=O)[O-])Nc1ccccc1,17,59*,3,7,0
SMILES,OX1R antag-1,CHO parental Ca,GalR3 antagonist,OX1R antag-2,GPR7 antagonist
O=C(CCC(=O)OCC(=O)c1ccc(C(F)(F)F)cc1)OCC(=O)c1ccc(C(F)(F)F)cc1,2,-12,-2,-3,-7
COc1ccc(CCNC(=O)c2ccc3c(c2)N(Cc2ccccc2)CCS3)cc1OC,-12,-4,-8,57*,6
CCCn1c(N)c(N2CCCCC2)c(=O)n(CC(=O)Nc2cccc(S(=O)(=O)N(C)C)c2)c1=O,-10,-9,-6,6,nt
O=S1(=O)N[C@H](Cc2ccccc2)COc2cccc(F)c21,nt,nt,-3,nt,nt
CCN(CC)C(=O)c1ncn2c1C(=O)N[C@@H](C)C2,nt,nt,-5,nt,nt
CCOc1ccc2nc(NC(=O)c3ccc(C)o3)sc2c1,-2,-15,3,38*,nt
CCOC1=C(C#N)CC2(CC1)c1ccccc1-c1ccccc12,nt,nt,-5,nt,nt
C=CCN1C=CC(=C/C=C(/C#N)C(=O)OCC)C=C1,19,11,-5,60*,-2
O=C(N/N=C\c1cn(-c2ccccc2)nc1-c1ccccc1)c1ccc2c(c1)OCO2,-5,-15,-4,77*,1
CCC(=O)N1c2ccc(S(=O)(=O)N3CCN(CC)CC3)cc2CC1C (stereo not drawn),-6,0,2,7,-2
O=C1CN(C(=O)COC(=O)c2ccc([N+](=O)[O-])s2)c2ccccc2N1,-13,-11,nt,45*,nt
COc1ccccc1-c1sc2ccccc2c1-c1ccc2c(c1)OCCO2,-3,-17,-5,11,nt
CCN(CC)c1ccc(C(=O)OCC(=O)Nc2ccccc2-c2ccccc2)cc1,-3,67*,-5,49*,4
CCN(C(=O)COC(=O)c1ccco1)c1c(N)n(Cc2ccccc2)c(=O)[nH]c1=O,-9,0,-4,9,nt
COCCCNC(=O)CN1C(=O)/C(=C/c2ccccc2)Sc2ccccc21,-4,1,-8,68*,-8
O=C(Nc1ccc2c(c1)OCCO2)C(c1cc2ccccc2o1)N1CCC(Cc2ccccc2)CC1 (stereo not drawn),nt,nt,-5,nt,nt
CCc1noc(C)c1C(=O)OCC(=O)Nc1nc(-c2ccc(F)c(F)c2)cs1,69*,36*,-5,21,nt
CCCn1c(=N)c(C(=O)NC2CCCC2)cc2c(=O)n3cccc(C)c3nc21,-20,-19,-2,81*,-1
Cc1ccsc1-c1nc(CSCC(=O)NCc2ccc3c(c2)OCO3)c(C)o1,-30,-12,nt,40*,-5
C/C(COc1ccccc1)=N\NC(=O)c1nnn(-c2nonc2N)c1CSc1ccccc1,-3,-2,1,60*,-1
Cc1ccc(NC(=O)CCC(=O)c2ccc(F)cc2)cc1Cl,-3,17,-5,22,-14
CN(C(=O)COc1ccccc1C(=O)NCCOc1ccccc1)c1ccccc1,78*,92*,5,80*,9
COc1cc(C(=S)N2CCOCC2)cc(Br)c1OS(=O)(=O)c1ccccc1,18,5,-12,35*,-5
Cc1ccc(N(CC(=O)NCCc2ccc(F)cc2)S(=O)(=O)c2ccc(Cl)c([N+](=O)[O-])c2)c(C)c1,5,-2,-10,18,48*
